Measured values reported in ChEMBL document CHEMBL2202986, “Guaianolide sesquiterpene lactones, a source to discover agents that selectively inhibit acute myelogenous leukemia stem and progenitor cells” (J Med Chem, 2012).

Legend:
HL-60 = assay: Cytotoxicity against human HL60 cells after 18 hrs by annexin-V labeling-based flow cytometry; type: functional, cell-based; conditions: HL-60, 18 h
[1] = Drug degradation at pH 7.4 assessed as release of PTL after 3 hrs; type: physicochemical; conditions: buffer, pH 7.4, 3 h
[2] = Cytotoxicity against human HL60/A cells after 18 hrs by annexin-V labeling-based flow cytometry; type: functional, cell-based
[3] = Cytotoxicity against human leukemia stem/progenitor cells assessed as viable CD34+ cells at 10 uM after 18 hrs by annexin-V labeling-based flow cytometry; type: functional, CD34+ cell
[4] = Cytotoxicity against human leukemia stem/progenitor cells assessed as cell viability at 5 uM after 18 hrs by annexin-V labeling-based flow cytometry; type: functional; conditions: in the assay text read “leukemia cells” for “leukemia stem/progenitor cells”, read-out: Activity
In short: (§1)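 Primary leukemia cells from AML patient blood were treated for 18 h in serum-free IMDM, then stained with CD34-APC and CD38-PECy7 for 30 min. After washing in cold PBS, cells were labelled with Annexin-V–FITC/PI for 15 min at room temperature and read by flow cytometry. Viability of total and CD34⁺ cells was normalized to untreated controls (mean, SD).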

[5] = Cytotoxicity against human leukemia cells assessed as cell viability at 10 uM after 18 hrs by annexin-V labeling-based flow cytometry
[6] = Cytotoxicity against human leukemia stem/progenitor cells assessed as viable CD34+ cells at 5 uM after 18 hrs by annexin-V labeling-based flow cytometry; type: functional, CD34+ cell; in short: as §1

Row | Drug degradation [1] | Structure (SMILES) | IC50 (HL-60) | IC50 [2] | Activity [3] | viability at 5 µM [4] | viability at 10 µM [5] | Activity [6]
1 | Not Active | C/C1=C\CC[C@@]2(C)O[C@@H]2[C@H]2OC(=O)[C@@H](Cn3cc(-c4cccc(N)c4)nn3)[C@@H]2CC1 | > 50 µM | > 100 µM | – | – | – | –
2 | Not Active | C/C1=C\CC[C@@]2(C)O[C@@H]2[C@H]2OC(=O)[C@@H](Cn3cc(-c4ccccc4)nn3)[C@@H]2CC1 | > 50 µM | > 100 µM | – | – | – | –
3 | Not Active | C/C1=C\CC[C@@]2(C)O[C@@H]2[C@H]2OC(=O)[C@@H](Cn3cc(CCCCO)nn3)[C@@H]2CC1 | > 50 µM | > 100 µM | – | – | – | –
4 | Not Active | C/C1=C\CC[C@@]2(C)O[C@@H]2[C@H]2OC(=O)[C@@H](Cn3cc(CO)nn3)[C@@H]2CC1 | > 50 µM | > 100 µM | – | – | – | –
5 | Active | C/C1=C\CC[C@@]2(C)O[C@@H]2[C@H]2OC(=O)[C@@H](CN=[N+]=[N-])[C@@H]2CC1 | 4.3 µM | 5.9 µM | 17.5% | 31.5% | 22.8% | 28.4%
6 | – | C=C1C(=O)O[C@H]2[C@H]1CCC(C)=C1CC[C@@](C)(OC)[C@@H]12 | 9.9 µM | 10.2 µM | 2.1% | 34.1% | 10.8% | 25.5%
7 | – | CC1=C2CC[C@@](C)(O)[C@@H]2[C@H]2OC(=O)[C@@H](CN=[N+]=[N-])[C@@H]2CC1 | 6.2 µM | 6.7 µM | 11.2% | 64.3% | 53.1% | 26.3%
8 | – | CC1=C2CC[C@@](C)(O)[C@@H]2[C@H]2OC(=O)[C@@H](C)[C@@H]2CC1 | > 50 µM | > 50 µM | 74.4% | 85% | 70.8% | 83.1%
9 | – | C=C1C(=O)O[C@@H]2[C@@H]3[C@@H](CC[C@@]3(C)O)[C@](C)(OC)CC[C@@H]12 | 9.4 µM | 11.2 µM | 76.3% | 96.5% | 75.2% | 95.8%
10 | – | C=C1CC[C@H]2C(=C)C(=O)O[C@@H]2[C@]2(O)[C@@H]1CC[C@@H]2C | 4.5 µM | 6.4 µM | 44.5% | 70.7% | 49.7% | 67.9%
11 | – | C=C1C(=O)O[C@@H]2C=C(CCC(C)=O)[C@@H](C)CC[C@@H]12 | > 50 µM | > 50 µM | 70.9% | 83.2% | 72% | 81.5%
